How the values were obtained:
Rattus norvegicus [1] = species on record: Rattus norvegicus; test: Toxicity (Ames Salmonella Test) in the presence of rat liver S-9 fraction in TA-100 strain (4*10e6 dilution); assay type: organism-based
Method in brief: (§1)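 TA-100 bacteria are exposed to varying compound concentrations for 30 min at 37 °C. They are then diluted to about 10³ bacteria/mL and plated on histidine-enriched (4.5 mM) agar. Surviving colonies are counted.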

Rattus norvegicus [2] = species on record: Rattus norvegicus; test: Mutagenic activity (Ames Salmonella Test) in the presence of rat liver S-9 fraction in TA-98 strain; assay type: functional
Method in brief: (§2)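 Liver 9000g supernatant (1.0 mg protein, PBS-diluted, filtered) plus NADPH (1 mg/plate) went into histidine/biotin-supplemented top agar with overnight TA-98 or TA-100 culture. Compound in Me2SO was added last, with Me2SO as control. His+ revertants were counted after 40 h at 37 °C in the dark, averaging ≥2 plates.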

Rattus norvegicus [3] = species on record: Rattus norvegicus; test: Mutagenic activity (Ames Salmonella Test) in the presence of rat liver S-9 fraction in TA-100 strain; assay type: functional; method in brief: as §2
Rattus norvegicus [4] = species on record: Rattus norvegicus; test: Mutagenic activity (Ames Salmonella Test) in the presence of rat liver S-9 fraction in TA-100 strain at a conc. of 1000 ug; assay type: functional; method in brief: as §2
Rattus norvegicus [5] = species on record: Rattus norvegicus; test: Toxicity (Ames Salmonella Test) in the presence of rat liver S-9 fraction in TA-100 strain at a conc. of 1000 ug (4*10e6 dilution); assay type: organism-based; method in brief: as §1
Rattus norvegicus [6] = species on record: Rattus norvegicus; test: Toxicity (Ames Salmonella Test) in the presence of rat liver S-9 fraction in TA-100 strain (4*10e7 dilution); assay type: organism-based; method in brief: as §1
Rattus norvegicus [7] = species on record: Rattus norvegicus; test: Mutagenic activity (Ames Salmonella Test) in the presence of rat liver S-9 fraction in TA-98 strain at aconc. of 1000 ug; assay type: functional
Method in brief: as §2, with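 “Male Sprague-Dawley rats received Arochlor 1254 (500 mg/kg in corn oil) and were killed 48 h later. Liver” for “Liver”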

Rattus norvegicus [8] = species on record: Rattus norvegicus; test: Mutagenic activity (Ames Salmonella Test) in the presence of rat liver S-9 fraction in TA-98 strain at a conc. of 1000 ug; assay type: functional
Method in brief: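 Plate-incorporation reversion assay in TA-98 from an overnight nutrient-broth culture (2–3 × 10⁹ bacteria/mL). The compound is in Me₂SO, added last to top agar at 45 °C. NADPH 1 mg/plate. His⁺ revertants are counted after 40 h at 37 °C in the dark.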

Rattus norvegicus [9] = species on record: Rattus norvegicus; test: Mutagenic activity (Ames Salmonella Test) in the presence of rat liver S-9 fraction in TA-100 strain at a conc. of 500 ug; assay type: functional
Method in brief: as §2, with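 “Male Sprague-Dawley rats received Arochlor 1254 (500 mg/kg in corn oil) and were killed 48 h later. Liver” for “Liver”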

Rattus norvegicus [10] = species on record: Rattus norvegicus; test: Mutagenic activity (Ames Salmonella Test) in the presence of rat liver S-9 fraction in TA-98 strain at a conc. of 500 ug; assay type: functional
Method in brief: as §2, with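 “Male Sprague-Dawley rats received Arochlor 1254 (500 mg/kg in corn oil) and were killed 48 h later. Liver” for “Liver”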

Rattus norvegicus [11] = species on record: Rattus norvegicus; test: Toxicity (Ames Salmonella Test) in the presence of rat liver S-9 fraction in TA-100 strain at a conc. of 500 ug (4*10e6 dilution); assay type: organism-based; method in brief: as §1
Rattus norvegicus [12] = species on record: Rattus norvegicus; test: Toxicity (Ames Salmonella Test) in the presence of rat liver S-9 fraction in TA-100 strain at a conc. of 500 ug (4*10e7 dilution); assay type: organism-based; method in brief: as §1

Row | SMILES | Toxicity (Rattus norvegicus [1]) | Mutagenicity (Rattus norvegicus [2]) | Mutagenicity (Rattus norvegicus [3]) | Mutagenicity (Rattus norvegicus [4]) | Toxicity (Rattus norvegicus [5]) | Toxicity (Rattus norvegicus [6]) | Mutagenicity (Rattus norvegicus [7]) | Mutagenicity (Rattus norvegicus [8]) | Mutagenicity (Rattus norvegicus [9]) | Mutagenicity (Rattus norvegicus [10]) | Toxicity (Rattus norvegicus [11]) | Toxicity (Rattus norvegicus [12])
1 | CC(C)/[N+]([O-])=C/C(O)COc1cccc2ccccc12 (stereo unspecified) | 232 | 18 | 162 |  |  |  |  |  |  |  |  | 
2 | CC(C)N(O)CC(O)COc1cccc2ccccc12.O=C(O)C(=O)O (stereo unspecified) | 165 | 18 | 143 | 61 | 60 | 18 | 20 |  |  |  |  | 
3 | CC(C)NO [ISOPROPYLHYDROXYLAMINE] | 230 | 18 | 150 |  |  |  |  |  |  |  |  | 
4 | CC(C)N(CC(O)COc1cccc2ccccc12)N=O (stereo unspecified) | 255 | 14 | 137 | 131 |  | 25 |  | 13 |  |  |  | 
5 | Br.CC(C)N(O)CC(O)COc1cccc2ccccc12 (stereo unspecified) |  |  |  | 134 | 183 |  |  | 8 | 117 | 12 | 265 | 28

From ChEMBL document CHEMBL1122457, “Derivatives of beta-adrenergic antagonists. N-Nitrosopropranolol and N-hydroxypropranolol and its aldonitrone” (J Med Chem, 1983)
